According to publication PMC4284021 (The Journal of Pharmacy and Pharmacology, 2014):
“And” between values parts separate entries of the source, which are not always exact repeats. Equal values may be shown once. Marks after values point to notes of the source that are not given here.

Experiments:
[1] = system: apolipoproteins (apo AI, apo AII, apo B, apo E); assay: Apolipoprotein concentrations by immunoturbidimetric methods in healthy subjects; type: in vivo, human; conditions: for Apo E: Mean % change vs placebo (90 % CI) / Ratio of apo B/apo AI: Mean % change from baseline (90% CI) / Ratio of apo B/apo AI: Mean % change vs placebo (90 % CI) / Apo AI: Mean % change from baseline (90% CI) / Apo AI: Mean % change vs placebo (90 % CI) / Apo AII: Mean % change from baseline (90% CI) / Apo AII: Mean % change vs placebo (90 % CI) / Apo B: Mean % change from baseline (90% CI) / Apo B: Mean % change vs placebo (90 % CI) / Apo E: Mean % change from baseline (90% CI): day 14
Summary of the method: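 Healthy adults took placebo or test compound (10, 100, 300, 600 mg) as capsules once daily with a low-fat meal for 14–15 days. Apo AI, AII, B and E were measured by immunoturbidimetry on a Roche Modular analyser. Values are percent change from baseline to Day 14, including all randomized subjects given at least one dose.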

healthy subjects [2] = assay: 24-h ambulatory blood pressure monitoring; type: in vivo, human; conditions: for effect on 24-h ambulatory systolic or diastolic blood pressure: 600 mg compared with placebo
Summary of the method: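 Double-blind crossover cohort (n = 15): placebo or 600 mg/day oral test compound for 14 days, then the other treatment after a 21-day washout. Subjects wore the ambulatory monitor about 12 h before Day 1 baseline. On Day 14, dosing came about 1 h after monitoring began. Readings every 20 min by day, every 30 min at night. The first hour was excluded. Value is mean SBP/DBP over the 24 h after dosing.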

healthy subjects [3] = assay: Safety and tolerability monitoring; type: in vivo, human
Summary of the method: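 All enrolled subjects were monitored on placebo or once-daily 10–600 mg oral capsules for up to 15 days. Monitoring covered vital signs, serum and plasma electrolytes, plasma renin activity, aldosterone, plasma and salivary cortisol, and adverse events coded by MedDRA 11.0 preferred term.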

dyslipidemic patients = conditions: cited from earlier work
healthy volunteers = conditions: doses of up to 1200 mg for 10 days; cited from earlier work
[4] = 600 mg, 24-h ABPM, Day 1 (baseline), mean (90% CI)
[5] = 600 mg/day for 14 days, 24-h ABPM
[6] = 600 mg/day for 14 days, 24-h ABPM, (90% CI)
[7] = 600 mg/day, 24-h ABPM, Day 14, mean (90% CI)
[8] = Phase 2, nearly 400 dyslipidemic patients

With `Cc1cc(C)c2c(c1)[C@@H](N(Cc1cc(C(F)(F)F)cc(C(F)(F)F)c1)c1nnn(C)n1)CCCN2C[C@H]1CC[C@H](C(=O)O)CC1` [evacetrapib] the “Apo E: Mean % change vs placebo (90 % CI)” value ([1]; 10 mg/day) was 8.36 (−2.89, 19.60) %, the “Ratio of apo B/apo AI: Mean % change from baseline (90% CI)” value ([1]; 10 mg/day) was −6.87 (−12.72, −1.02) % and the “Ratio of apo B/apo AI: Mean % change vs placebo (90 % CI)” value ([1]; 10 mg/day) was −26.63 (−34.88, −18.38) ^*** %. For the same compound, the “Apo AI: Mean % change from baseline (90% CI)” value ([1]; 100 mg/day) was 24.61 (20.07, 29.15) %, the “Apo AI: Mean % change vs placebo (90 % CI)” value ([1]; 100 mg/day) was 36.37 (27.66, 45.08) ^*** % and the “Apo AII: Mean % change from baseline (90% CI)” value ([1]; 100 mg/day) was 8.85 (4.69, 13.02) %. For the same compound, the “Apo AII: Mean % change vs placebo (90 % CI)” value ([1]; 100 mg/day) was 14.44 (7.16, 21.72) ^** %, the “Apo B: Mean % change from baseline (90% CI)” value ([1]; 100 mg/day) was −17.64 (−20.84, −14.43) % and the “Apo B: Mean % change vs placebo (90 % CI)” value ([1]; 100 mg/day) was −24.60 (−31.28, −17.92) ^*** %. The “Apo E: Mean % change from baseline (90% CI)” value ([1]; 100 mg/day) was 55.81 (36.13, 75.50) %, the “Apo E: Mean % change vs placebo (90 % CI)” value ([1]; 100 mg/day) was 44.47 (14.63, 74.30) ^* % and the “Ratio of apo B/apo AI: Mean % change from baseline (90% CI)” value ([1]; 100 mg/day) was −31.84 (−35.59, −28.09) %. For the same compound, the “Ratio of apo B/apo AI: Mean % change vs placebo (90 % CI)” value ([1]; 100 mg/day) was −51.60 (−59.36, −43.83) ^*** %, the “Apo AI: Mean % change from baseline (90% CI)” value ([1]; 300 mg/day) was 28.75 (23.70, 33.80) % and the “Apo AI: Mean % change vs placebo (90 % CI)” value ([1]; 300 mg/day) was 40.50 (31.66, 49.34) ^*** %. For the same compound, the “Apo AII: Mean % change from baseline (90% CI)” value ([1]; 300 mg/day) was 11.93 (7.75, 16.10) %, the “Apo AII: Mean % change vs placebo (90 % CI)” value ([1]; 300 mg/day) was 17.52 (10.86, 24.17) ^*** % and the “Apo B: Mean % change from baseline (90% CI)” value ([1]; 300 mg/day) was −18.85 (−22.45, −15.25) %. The “Apo B: Mean % change vs placebo (90 % CI)” value ([1]; 300 mg/day) was −25.81 (−32.59, −19.04) ^*** %, the “Apo E: Mean % change from baseline (90% CI)” value ([1]; 300 mg/day) was 76.75 (62.23, 91.28) % and the “Apo E: Mean % change vs placebo (90 % CI)” value ([1]; 300 mg/day) was 65.40 (40.39, 90.42) ^*** %. For the same compound, the “Ratio of apo B/apo AI: Mean % change from baseline (90% CI)” value ([1]; 300 mg/day) was −35.69 (−39.92, −31.46) %, the “Ratio of apo B/apo AI: Mean % change vs placebo (90 % CI)” value ([1]; 300 mg/day) was −55.45 (−63.26, −47.63) ^*** % and the “decrease in apo B” value ([1]; 600 mg, Day 14, vs placebo) was 26% and 26.1%. For the same compound, the “decrease in apo B/AI ratio” value ([1]; 600 mg, Day 14, vs placebo) was 56.5%, the “Apo AI: Mean % change from baseline (90% CI)” value ([1]; 600 mg/day) was 29.93 (24.51, 35.35) % and the “Apo AI: Mean % change vs placebo (90 % CI)” value ([1]; 600 mg/day) was 42% and 41.7% and 41.69 (32.70, 50.67) ^*** %. The “Apo AII: Mean % change from baseline (90% CI)” value ([1]; 600 mg/day) was 12.91 (8.06, 17.77) %, the “Apo AII: Mean % change vs placebo (90 % CI)” value ([1]; 600 mg/day) was 18.5% and 18.50 (11.71, 25.29) ^*** % and the “Apo B: Mean % change from baseline (90% CI)” value ([1]; 600 mg/day) was −19.17 (−22.94, −15.41) %. The “Apo B: Mean % change vs placebo (90 % CI)” value ([1]; 600 mg/day) was −26.14 (−32.97, −19.30) ^*** %, the “Apo E: Mean % change from baseline (90% CI)” value ([1]; 600 mg/day) was 85.48 (65.47, 105.49) % and the “Apo E: Mean % change vs placebo (90 % CI)” value ([1]; 600 mg/day) was 74.1% and 74.13 (47.95, 100.31) ^*** %. For the same compound, the “Ratio of apo B/apo AI: Mean % change from baseline (90% CI)” value ([1]; 600 mg/day) was −36.74 (−41.23, −32.25) %, the “Ratio of apo B/apo AI: Mean % change vs placebo (90 % CI)” value ([1]; 600 mg/day) was −56.50 (−64.39, −48.61) ^*** % and the “effect on 24-h ambulatory systolic or diastolic blood pressure” value (healthy subjects [2]) was “No significant differences”. The “effect on 24-h ambulatory systolic or diastolic blood pressure” value (healthy subjects [2]; listed as Evacetrapib) was “did not produce any significant effect”, the “correlation between exposure and blood pressure (Spearman's rank correlation coefficient)” value (healthy subjects [2]; 600 mg crossover cohort, P = 0.964) was 0.00954 and the “Diastolic blood pressure, Day 1 mean” value (healthy subjects [2]; [4]) was 68.27 (64.82, 71.72) mmHg. For the same compound, the “Systolic blood pressure, Day 1 mean” value (healthy subjects [2]; [4]) was 112.16 (109.12, 115.19) mmHg, the “Diastolic blood pressure, Difference (comparison with placebo)” value (healthy subjects [2]; [5]) was −2.28 mmHg and the “Systolic blood pressure, Difference (comparison with placebo)” value (healthy subjects [2]; [5]) was −1.96 mmHg. The “Diastolic blood pressure, LS mean change” value (healthy subjects [2]; [6]) was 0.60 (−1.45, 2.65) mmHg, the “Systolic blood pressure, LS mean change” value (healthy subjects [2]; [6]) was −0.27 (−2.64, 2.11) mmHg and the “Diastolic blood pressure, Day 14 mean” value (healthy subjects [2]; [7]) was 73.72 (70.26, 77.18) mmHg. The “Systolic blood pressure, Day 14 mean” value (healthy subjects [2]; [7]) was 118.28 (113.78, 122.77) mmHg, the “severity of adverse events” value (healthy subjects [3]; 10–600 mg) was “mild to moderate” and the tolerability (healthy subjects [3]; 10–600 mg for up to 15 days) was “generally well tolerated”. For the same compound, the “changes in routine serum chemistries (liver transaminases, complete blood counts, urinalysis)” value (healthy subjects [3]; in vivo) was “No clinically relevant changes”, the effect on aldosterone (healthy subjects [3]; multiple daily doses) was “no effect” and the “subjects reporting rash-related AEs (discontinued the study)” value (healthy subjects [3]; two at 300 mg, two at 600 mg) was “Four”. The tolerability (dyslipidemic patients; 12 weeks, daily doses up to 500 mg monotherapy or 100 mg with a statin) was “well tolerated”, the “decrease in LDL-C” value (dyslipidemic patients; [8]) was “up to 36%” and the “increase in HDL-C levels” value (dyslipidemic patients; [8]) was “up to 129%”. The “effects on blood pressure or mineralocorticoid activity” value (dyslipidemic patients; Phase 2) was “without having effects”, the QT interval prolongation (healthy volunteers) was “no evidence of QT interval prolongation” and the tolerability (healthy volunteers) was “well tolerated”.
